Data on 46 compounds can be found in ChEMBL document CHEMBL1149790, “Synthesis of some novel thiourea derivatives obtained from 5-[(4-aminophenoxy)methyl]-4-alkyl/aryl-2,4-dihydro-3H-1,2,4-triazole-3-thiones and evaluation as antiviral/anti-HIV and anti-tuberculosis agents” (Eur J Med Chem, 2008).

Molecules are shown by their SMILES. ≈ marks a conversion by molar mass, not a printed value.

Experiment [1] relates to Vaccinia virus. Nature of the experiment: Antiviral activity against Vaccinia virus in human E6SM cells assessed as reduction of virus-induced cytopathogenicity. The format is functional. The settings on record: Orthopoxvirus vaccinia. The gist of the method: (§1)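 Confluent cell monolayers (E6SM, HEL, HeLa or Vero, per line) inoculated with 100 CCID50 virus; 1 h adsorption, residual virus removed, then incubated with compound at 400, 200, 100 … µg/ml. Cytopathicity scored once complete in untreated virus controls; MIC = concentration inhibiting virus-induced cytopathicity.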

Experiment [2] has as its system Vaccinia virus. Nature of the experiment: Antiviral activity against Vaccinia virus in human HEL cells assessed as reduction of virus-induced cytopathogenicity. The format is functional. The conditions noted are these: Orthopoxvirus vaccinia. The gist of the method:
as §1

Consider `CNC(=S)Nc1ccc(-c2n[nH]c(=S)n2-c2ccccc2)cc1`, for which the MIC in experiment [1] and in experiment [2] was over 80 µg/mL in each case.
Regarding `S=C(Nc1ccccc1)Nc1ccc(-c2n[nH]c(=S)n2-c2ccccc2)cc1`, the MIC in experiment [1] and in experiment [2] was over 80 µg/mL throughout.
In the case of `C=CCNC(=S)Nc1ccc(-c2nnc(SCc3ccc(Cl)cc3Cl)n2C)cc1`, the MIC in experiment [1] and in experiment [2] was over 16 µg/mL in each case.
Take `C=CCNC(=S)Nc1ccc(-c2n[nH]c(=S)n2CC)cc1`: the MIC in experiment [1] and in experiment [2] was 240 µg/mL (≈ 751 µM) throughout.
`Nc1nc2c(ncn2COCCO)c(=O)[nH]1` [ACYCLOVIR]: the MIC in experiment [1] and in experiment [2] was over 400 µg/mL each time.
As for `CNC(=S)Nc1ccc(OCc2n[nH]c(=S)n2-c2ccccc2)cc1`, the MIC in experiment [1] and in experiment [2] was over 400 µg/mL each time.
As for `CCn1c(COc2ccc(NC(=S)NC)cc2)n[nH]c1=S`, the MIC in experiment [1] and in experiment [2] was over 400 µg/mL throughout.
On to `CCNC(=S)Nc1ccc(-c2n[nH]c(=S)n2-c2ccccc2)cc1`, for which the MIC in experiment [1] and in experiment [2] was over 3.2 µg/mL each time.
Consider `C=CCn1c(COc2ccc(NC(=S)Nc3ccccc3)cc2)n[nH]c1=S`, for which the MIC in experiment [1] and in experiment [2] was over 80 µg/mL throughout.
Turning to `C=CCNC(=S)Nc1ccc(-c2n[nH]c(=S)n2CCCCCC)cc1`, the MIC in experiment [1] and in experiment [2] was over 16 µg/mL in each case.
As for `CCNC(=S)Nc1ccc(OCc2n[nH]c(=S)n2CC)cc1`, the MIC in experiment [1] and in experiment [2] was 240 µg/mL (≈ 711 µM) in each case.
For `C=CCNC(=S)Nc1ccc(-c2n[nH]c(=S)n2C)cc1`, the MIC in experiment [1] and in experiment [2] was 240 µg/mL (≈ 786 µM) each time.
For the compound `CCCCCCNC(=S)Nc1ccc(-c2n[nH]c(=S)n2-c2ccccc2)cc1`, the MIC in experiment [1] and in experiment [2] was over 16 µg/mL in each case.
Turning to `CCCCCCNC(=S)Nc1ccc(-c2n[nH]c(=S)n2C)cc1`, the MIC in experiment [1] and in experiment [2] was 80 µg/mL (≈ 229 µM) in each case.
`C=CCNC(=S)Nc1ccc(OCc2n[nH]c(=S)n2CC)cc1`: the MIC in experiment [1] and in experiment [2] was 240 µg/mL (≈ 687 µM) each time.
Regarding `CCNC(=S)Nc1ccc(OCc2n[nH]c(=S)n2C)cc1`, the MIC in experiment [1] and in experiment [2] was over 400 µg/mL throughout.
`C=CCNC(=S)Nc1ccc(-c2n[nH]c(=S)n2-c2ccccc2)cc1`: the MIC in experiment [1] and in experiment [2] was over 80 µg/mL throughout.
With `S=C(Nc1ccccc1)Nc1ccc(OCc2n[nH]c(=S)n2-c2ccccc2)cc1`, the MIC in experiment [1] and in experiment [2] was over 80 µg/mL in each case.
In the case of `C=CCNC(=S)Nc1ccc(OCc2n[nH]c(=S)n2CC=C)cc1`, the MIC in experiment [1] and in experiment [2] was 240 µg/mL (≈ 664 µM) in each case.
As to `C=CCNC(=S)Nc1ccc(-c2n[nH]c(=S)n2CC=C)cc1`, the MIC in experiment [1] is over 400 µg/mL; in experiment [2], over 80 µg/mL.
As for `NC(=O)c1ncn([C@@H]2O[C@H](CO)[C@@H](O)[C@H]2O)n1` [RIBAVIRIN], the MIC in experiment [1] and in experiment [2] was 48 µg/mL (≈ 197 µM) throughout.
For `C=CCNC(=S)Nc1ccc(OCc2n[nH]c(=S)n2-c2ccccc2)cc1`, the MIC in experiment [1] and in experiment [2] was 240 µg/mL (≈ 604 µM) throughout.
For the compound `S=C(Nc1ccc(Cl)cc1)Nc1ccc(-c2n[nH]c(=S)n2-c2ccccc2)cc1`, the MIC in experiment [1] and in experiment [2] was over 16 µg/mL in each case.
Take `C=CCNC(=S)Nc1ccc(-c2nnc(SCc3ccc(Cl)cc3Cl)n2-c2ccccc2)cc1`: the MIC in experiment [1] and in experiment [2] was over 16 µg/mL throughout.
As for `C=CCn1c(-c2ccc(NC(=S)NC)cc2)n[nH]c1=S`, the MIC in experiment [1] and in experiment [2] was 240 µg/mL (≈ 786 µM) each time.
On to `CCNC(=S)Nc1ccc(OCc2n[nH]c(=S)n2-c2ccccc2)cc1`, for which the MIC in experiment [1] and in experiment [2] was over 400 µg/mL in each case.
As to `CCNC(=S)Nc1ccc(-c2n[nH]c(=S)n2C)cc1`, the MIC in experiment [1] and in experiment [2] was 240 µg/mL (≈ 818 µM) each time.
Take `C=CCNC(=S)Nc1ccc(OCc2n[nH]c(=S)n2C)cc1`: the MIC in experiment [1] and in experiment [2] was over 400 µg/mL in each case.
Regarding `CCn1c(COc2ccc(NC(=S)Nc3ccccc3)cc2)n[nH]c1=S`, the MIC in experiment [1] and in experiment [2] was over 80 µg/mL each time.
Regarding `C=CCn1c(COc2ccc(N)cc2)n[nH]c1=S`, the MIC in experiment [1] and in experiment [2] was over 400 µg/mL in each case.
With `Cn1c(COc2ccc(N)cc2)n[nH]c1=S`, the MIC in experiment [1] and in experiment [2] was 240 µg/mL (≈ 1020 µM) each time.
Turning to `CNC(=S)Nc1ccc(OCc2n[nH]c(=S)n2C)cc1`, the MIC in experiment [1] and in experiment [2] was over 400 µg/mL throughout.
On to `C=CCn1c(COc2ccc(NC(=S)NCC)cc2)n[nH]c1=S`, for which the MIC in experiment [1] and in experiment [2] was over 400 µg/mL throughout.
As for `O=c1[nH]c(=O)n([C@H]2C[C@H](O)[C@@H](CO)O2)cc1/C=C/Br` [BRIVUDINE], the MIC in experiment [1] and in experiment [2] was 3.2 µg/mL (≈ 9.61 µM) in each case.
`C=CCn1c(COc2ccc(NC(=S)NC)cc2)n[nH]c1=S`: the MIC in experiment [1] and in experiment [2] was over 400 µg/mL throughout.
Regarding `C=CCNC(=S)Nc1ccc(-c2n[nH]c(=S)n2CCc2ccccc2)cc1`, the MIC in experiment [1] and in experiment [2] was over 80 µg/mL throughout.
In the case of `CNC(=S)Nc1ccc(-c2n[nH]c(=S)n2C)cc1`, the MIC in experiment [1] and in experiment [2] was 240 µg/mL (≈ 859 µM) throughout.
For the compound `Cn1c(-c2ccc(NC(=S)Nc3ccccc3)cc2)n[nH]c1=S`, the MIC in experiment [1] and in experiment [2] was over 80 µg/mL in each case.
For the compound `Cn1c(COc2ccc(NC(=S)Nc3ccccc3)cc2)n[nH]c1=S`, the MIC in experiment [1] and in experiment [2] was over 80 µg/mL each time.
Take `CCCCCCNC(=S)Nc1ccc(-c2n[nH]c(=S)n2CCCCCC)cc1`: the MIC in experiment [1] and in experiment [2] was over 3.2 µg/mL in each case.
With `Nc1ccc(OCc2n[nH]c(=S)n2-c2ccccc2)cc1`, the MIC in experiment [1] and in experiment [2] was over 400 µg/mL each time.
Regarding `CCCCCCNC(=S)Nc1ccc(-c2n[nH]c(=S)n2CC)cc1`, the MIC in experiment [1] and in experiment [2] was over 80 µg/mL each time.
Consider `Nc1nc2c(ncn2COC(CO)CO)c(=O)[nH]1` [GANCICLOVIR], for which the MIC in experiment [1] and in experiment [2] was over 100 µg/mL each time.
Turning to `CNC(=S)Nc1ccc(-c2nnc(SCc3ccccc3)n2C)cc1`, the MIC in experiment [1] and in experiment [2] was over 16 µg/mL in each case.
For the compound `C=CCn1c(-c2ccc(NC(=S)Nc3ccccc3)cc2)n[nH]c1=S`, the MIC in experiment [1] and in experiment [2] was over 16 µg/mL throughout.
For `CCn1c(COc2ccc(N)cc2)n[nH]c1=S`, the MIC in experiment [1] and in experiment [2] was 240 µg/mL (≈ 959 µM) in each case.
